Rows were chosen to be rich in hits. Some 0.77% of all compounds tested hit in one or more screens of this group.
Pf gametocyte = inhibitors of late stage P. falciparum gametocyte viability | P. falciparum stage V gametocytes, ATP luminescence, 24 h | inhibition, % at 10.9 µM | 150,000 compounds, 0.065% hits | AID 743093;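 active means inhibition above the mean plus 3 SD of compounds within the control limits, set per campaign, cut at about 38% in these data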
S1P4 agonist = human S1P4 receptor agonism; O95977; AID 1509; activation, % at 4.98 µM; 220,000 compounds, 0.35% hits; S1P4-expressing cell line, agonist reporter assay; in the data active means activation above about 11%
Target sequence (O95977 whole entry, looked up): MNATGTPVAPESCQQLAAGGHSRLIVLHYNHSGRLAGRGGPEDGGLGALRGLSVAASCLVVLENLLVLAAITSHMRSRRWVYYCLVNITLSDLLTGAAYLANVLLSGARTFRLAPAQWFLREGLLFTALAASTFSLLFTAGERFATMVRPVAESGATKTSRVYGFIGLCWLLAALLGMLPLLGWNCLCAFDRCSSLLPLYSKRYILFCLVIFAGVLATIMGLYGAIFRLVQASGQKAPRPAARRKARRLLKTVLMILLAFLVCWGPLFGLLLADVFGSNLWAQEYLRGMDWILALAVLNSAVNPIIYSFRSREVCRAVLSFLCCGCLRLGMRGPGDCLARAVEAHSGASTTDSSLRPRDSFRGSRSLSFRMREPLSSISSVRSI
S1P3 antag = antagonists of human S1P3 receptor | Q99500 | CHO S1P3 NFAT-BLA reporter, FRET fluorescence, antagonist mode | inhibition, % at 4.98 µM | 170,000 compounds, 0.27% hits | AID 485;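 active means inhibition above the plate cutoff, the mean inhibition of test wells on that plate plus 3 SD, cut at about 28% in these data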;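 further: cells challenged with S1P at its EC80 of 0.8 µM; blue over green emission ratio from cleaved BLA substrate after 4 h stimulation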
Calb biofilm kill = mixtures killing C. albicans biofilm. C. albicans biofilm persisters + clotrimazole, fluorescence viability; primary screen in compound mixtures of four per well. inhibition, % at 7.6 µM. 120,000 compounds, 0.02% hits. AID 1242;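 active means inhibition above 30.3% in the primary screen of four-compound pools, then above 30% when the compound was retested; inconclusive means passed the primary limit but could not be retested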;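 further: compounds exposed to preformed 24 h biofilms for 48 h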
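Test system: C. albicans CAF4-2 wild-type biofilms; buffer or medium: RPMI/MOPS medium, pH 7.0; schedule: 24 h biofilm formation, then 48 h compound exposure, 37 °C; detection: Alamar Blue fluorescence; measure: percent inhibition of biofilm viability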
S1P4 antagonist = antagonists of human S1P4 receptor. S1P4-expressing cells, antagonist mode, reporter read-out. 220,000 compounds, 0.26% hits. O95977. inhibition, % at 4.98 µM. AID 1510; in the data active means inhibition above about 29%
S1P4 agonist cf = confirmation of human S1P4 receptor agonists; activation, % at 4.98 µM; S1P4 agonist cell-based reporter assay; AID 1523; shares compounds with S1P4 agonist; 740 compounds, 7% hits; in the data active means activation above about 12%
S1P1 ag = activates human S1P1, counter-screen for S1P4 agonists | 740 compounds, 4% hits | activation, % at 4.98 µM | shares compounds with S1P4 agonist | AID 1563 | S1P1 agonist cell-based assay, activation; in the data active means activation above about 21%
Numbers stand for hits; – = inactive; ? = inconclusive; · = no result given.

SMILES | Pf gametocyte | S1P4 agonist | S1P3 antag | Calb biofilm kill | S1P4 antagonist | S1P4 agonist cf | S1P1 ag
N#Cc1c(/N=C/c2ccc(Br)s2)sc2c1CCC2 | – | – | · | – | – | · | ·
CCOC(=O)c1ccc(NC(=S)NCCc2ccc(OC)c(OC)c2)cc1 | – | – | – | – | – | · | ·
Cc1cc(C)cc(NC(=O)CSc2ccc(-c3cccs3)nn2)c1 | – | – | – | – | – | · | ·
O=C(CNC(=O)c1ccc(F)cc1)N/N=C/c1cn[nH]c1-c1ccccc1 | – | 16 | – | – | – | – | –
Cc1ccc(NC(=O)c2ccc(N/N=C/c3cccc(O)c3)c([N+](=O)[O-])c2)cc1 | – | 14.4 | · | · | – | – | –
O=C(CN1C(=O)c2ccccc2S1(=O)=O)NC(Nc1ccccc1F)C(Cl)(Cl)Cl (stereo not given) | – | – | – | – | – | · | ·
COc1cc(NC2=CC(=O)CC(C)(C)C2)cc(OC)c1 | – | 28.0 | – | · | – | – | –
O=C(NC(Cc1ccccc1)C(=O)O)/C(=C\c1ccc(Cl)cc1)NC(=O)c1ccccc1 (stereo not given) | – | – | – | – | – | · | ·
CN1CCN(CCCNC(=O)c2ccc(/C=C3\Sc4ccccc4N(Cc4ccc(F)cc4)C3=O)cc2)CC1 | – | 23 | – | – | – | – | –
Cc1cc(NC(=O)NN2CCOCC2)nn1-c1c(Cl)cccc1Cl | – | – | – | – | – | · | ·
CCOC(=O)C1=C(C)NC(=O)NC1c1ccc(N2CCC(c3ccccc3)=N2)cc1 (stereo not given) | – | 15 | – | – | – | – | –
Cn1cnc2cc(NC(=O)c3ccco3)ccc21 | – | 61 | – | · | – | – | –
Cc1ccc(O)c(C(CC(=O)NC(C)C)c2ccccc2)c1 (stereo not given) | – | – | – | – | – | · | ·
CC(C)CCNC(=O)C(=O)NC1CCCC1 | · | 57 | – | – | – | – | –
O=C(O)c1ccc(CN2C(=O)c3ccc(Oc4ccc([N+](=O)[O-])cc4)cc3C2=O)cc1 | – | · | · | · | · | · | ·
Cc1ccc2c(c1)n([O-])c1c([n+]2=O)CCCC1 | · | – | · | · | – | · | ·
Cn1c(=NC(=O)c2ccccc2[N+](=O)[O-])sc2cccc(F)c21 | – | 11 | – | – | – | – | –
Cc1ccc(Cn2ncc(Cl)c(Cl)c2=O)cc1 | – | – | – | – | – | · | ·
N#CC(C#N)=Cc1c[nH]c(=O)c(C#N)c1Nc1ccccc1 | – | · | · | · | · | · | ·
CCCCC(=O)Nc1cccc2c1C(=O)N(c1ccccc1)C2=O | · | – | – | · | – | · | ·
Cc1cc(OCCN2CCOCC2)ccc1Cl | – | · | · | · | · | · | ·
O=C(O)CN1C(=O)/C(=C/c2ccc(SCc3ccccc3)o2)SC1=S | – | – | – | – | – | · | ·
CCC1Oc2ccc(C)cc2N(CC(=O)NCC2COc3ccccc3O2)C1=O (stereo not given) | · | – | · | · | – | · | ·
CCN(CC)c1ccc(-c2n[nH]c(=S)n2-c2ccccc2)cc1 | · | 12 | – | – | – | – | –
Cc1cc(OC(=O)CNC(=O)OC(C)(C)C)c2c(C)cc(=O)oc2c1 | – | 48 | – | · | – | – | –
SMILES | Pf gametocyte | S1P4 agonist | S1P3 antag | Calb biofilm kill | S1P4 antagonist | S1P4 agonist cf | S1P1 ag
CC(C)CNS(=O)(=O)c1ccc(S(=O)(=O)N2CCC3(CC2)OCCO3)cc1 | – | 16 | – | – | – | – | –
CCC(=O)N1c2ccccc2-c2nnc(SC)nc2OC1c1ccc(OC)c(OC)c1 (stereo not given) | · | – | – | · | – | · | ·
N#CCCN(/N=C/c1cccnc1)C1=NS(=O)(=O)c2ccccc21 | – | 47 | – | – | – | – | –
CCNC(=S)N(CCc1cccc(C)c1)Cc1cc2cc(OC)c(OC)cc2[nH]c1=O | · | 51 | – | – | – | – | –
CCNC(=S)NNC(=O)c1cc(C)nc2ccccc12 | · | 44 | – | – | – | – | –
O=C(COC(=O)CCc1nc2ccccc2s1)NC(=O)NCc1ccco1 | – | 17 | – | – | – | – | –
O=c1cc(-c2ccc([N+](=O)[O-])cc2)c2ccc(O)cc2o1 | – | 12 | – | – | – | – | –
CCN(CC(=O)NC(C)C)C(=O)c1ccc(Cl)cc1 | – | 18 | – | – | – | – | –
COc1ccc(CC(=O)Nc2nnc(C(C)(C)C)s2)cc1OC | · | 31.8 | – | – | – | – | –
CC(C)OCCCn1c(=NC(=O)c2cccs2)c(C#N)cc2c(=O)n3ccccc3nc21 | – | 19 | – | – | – | – | –
O=C(CSc1ccc(-c2cccs2)nn1)Nc1ccccc1 | · | 34.6 | – | – | – | – | –
CC(NCc1ccc(S(N)(=O)=O)cc1)C(=O)N1c2ccccc2CC1C (stereo not given) | – | – | – | – | – | · | ·
CN(C)c1cc[n+](CC(=O)Nc2ccc(OC(F)F)cc2)cc1 | – | – | – | – | – | · | ·
O=[N+]([O-])c1cc(/C=N/Nc2nc3ccccc3[nH]2)c(O)cc1O | – | – | – | – | – | · | ·
CCOC(=O)C1=C(C)Nc2nc(C)nn2C1c1ccc(C)cc1 (stereo not given) | · | 13 | – | – | – | – | –
COc1ccccc1NC(=O)c1c(NC(=O)c2ccco2)sc2c1CCC2 | · | 14 | – | · | – | – | –
Cc1nc(NC(=O)/C=C/c2ccc(C(C)(C)C)cc2)sc1C(=O)N(C)C | – | – | – | – | – | · | ·
COC(=O)c1cn(N(C)c2ncc(C(F)(F)F)cc2Cl)c(=O)c2ccccc12 | · | – | · | · | – | · | ·
COc1ccc(OC)c(NC(=O)c2ccccc2N(Cc2ccccc2)S(C)(=O)=O)c1 | – | 58 | – | – | – | – | –
Cc1cc(NC(=O)CCC(=O)N(CC(=O)NC2CCCC2)Cc2cccs2)no1 | – | 33 | – | – | – | – | –
Nc1nc(Nc2ccc(Cl)cc2Cl)nc(C(F)(F)F)n1 | – | 29.9 | – | · | – | 26.6 | –
O=C(Nc1ccc2c(c1)ncn2-c1ccccc1)c1ccco1 | · | – | – | · | – | · | ·
COc1ccccc1C(=O)NC(=S)Nc1ccc(N2CCOCC2)c(Cl)c1 | – | 36 | – | – | – | – | 81
Cc1ccccc1NC(=O)c1ccc(N/N=C/c2ccccc2O)c([N+](=O)[O-])c1 | – | – | · | · | – | · | ·
COc1cccc(NC(C(=O)Nc2cccc(C(C)=O)c2)c2ccccc2)c1 (stereo not given) | – | 14 | – | – | – | – | –
SMILES | Pf gametocyte | S1P4 agonist | S1P3 antag | Calb biofilm kill | S1P4 antagonist | S1P4 agonist cf | S1P1 ag
CCOC(=O)c1ccc(-n2cccc2/C=C2\NC(=O)NC2=O)cc1 | – | · | · | · | · | · | ·
CCOc1cc(N2CCOCC2)c(OCC)cc1NC(=O)c1cc(C)cc(C)c1 | – | – | – | – | – | · | ·
Cc1c(C)c2cc(Cl)c(O)c(CN3CCCC(C)C3)c2oc1=O (stereo not given) | – | – | · | · | – | · | ·
N#C/C(=C\c1ccc(F)cc1F)S(=O)(=O)c1ccccn1 | – | – | – | – | – | · | ·
COc1ccc(S(=O)(=O)Nc2ccccc2)cc1OC | · | – | · | · | – | · | ·
O=[n+]1c2c(n([O-])c3cc(F)ccc31)CCCC2 | · | 21 | – | · | – | – | –
O=C(CSc1ccc(F)cc1)NCCSc1ccccc1 | – | 11 | – | – | – | – | –
